Laboratory results taken from paper PMC4267758 (Journal of molecular biology, 2014).
Like-named read-outs stand apart in the source and are kept apart here. Where no end group is shown, it is not given here. The star is where a group is joined. MTSL = methane thiosulphonate spin label, CC1(C)C=C(CS*)C(C)(C)N1[O]

B1: Pyk2 focal adhesion-targeting (Pyk2-FAT) domain (domain or fragment, human, UniProt Q14289 871-1005, looked up)
chain: ANLDRTDDLVYLNVMELVRAVLELKNELCQLPPEGYVVVVKNVGLTLRKLIGSVDDLLPSLPSSSRTEIEGTQKLLNKDLAELINKMRLAQQNAVTSLSEECKRQMLTASHTLAVDAKNLLDAVDQAKVLANLAH
B2: Pyk2-FAT: FAT domain of human Pyk2 (residues 871–1005), N-terminal His6-tag (protein)
chain: B1 chain
modifications: left off: His6, N-terminal, state not stated
B3: paxillin^133–290 (LD2–LD4 region of chicken paxillin) (domain or fragment, UniProt P49024 133-290, looked up)
chain: MTSTSLGSNLSELDRLLLELNAVQHNPPSGFSADEVSRSPSLPNVTGPHYVIPESSSSAGGKAAPPTKEKPKRNGGRGIEDVRPSVESLLDELESSVPSPVPAITVSQGEVSSPQRVNASQQQTRISASSATRELDELMASLSDFKFMAQGKAGGSSS
B4: paxillin^133–290: chicken paxillin residues 133–290, truncated construct comprising LD motifs 2, 3 and 4, N-terminal His-tag (protein)
chain: B3 chain
modifications: left off: His-tag, N-terminal, kept
B5: paxillin^212–282: paxillin construct LD3–LD4 (protein)
chain: EDVRPSVESLLDELESSVPSPVPAITVSQGEVSSPQRVNASQQQTRISASSATRELDELMASLSDFKFMAQGK
B6: paxillin^133–242: paxillin construct LD2–LD3 (protein)
chain: MTSTSLGSNLSELDRLLLELNAVQHNPPSGFSADEVSRSPSLPNVTGPHYVIPESSSSAGGKAAPPTKEKPKRNGGRGIEDVRPSVESLLDELESSVPSPVPAITVSQGE

Columns and labels:
Pyk2-FAT [1] = assay: Isothermal titration calorimetry; type: binding, human; conditions: for binding to Pyk2-FAT (qualitative, ITC): 20 mM MES, pH 6.2, 25°C
Method in brief: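 Human Pyk2 FAT domain (residues 871–1005) with an N-terminal His6 tag, expressed in E. coli BL21(DE3) and purified by Ni-affinity then gel filtration. The cell held 10 μM protein in 20 mM MES, pH 6.2. The syringe held chicken paxillin LD-motif peptides (100 μM) or the His-tagged paxillin 133–290 fragment (50 μM). Solutions degassed; 2 μl injections, 120 s apart, at 25°C. Ligand-into-buffer heats subtracted. Fits used one-site or two-site sequential models. Run in duplicate.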

Pyk2-FAT [2] = assay: Sedimentation equilibrium AUC; type: binding, human; conditions: AUC-SE; for Kd: two site hetero-association model (A+B+B↔ABB), 1:2 Pyk2-FAT to peptide, 20 mM MES, pH 6.2, 4 °C, Monte Carlo error, 500 iterations, confidence level 0.68
Method in brief: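 Sedimentation equilibrium at 4 °C in 20 mM MES, 50 mM NaCl, pH 6.2. Rotor speeds 18.4, 26.9 and 46k rpm, equilibrium reached at 30, 26 and 18 h. Loading 35–96 μM. Absorbance read at 280 and 230 nm, 0.001 cm radial steps, 20 replicates per point. Global least-squares fit across speeds to the A+B+B↔ABB model.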

Pyk2-FAT [3] = assay: NMR titration / chemical shift perturbation of 15N-labeled Pyk2-FAT; type: binding, human; conditions: 15N-HSQC/TROSY titration, Pyk2-FAT:ligand 1:0.2 to 1:2, 20 mM MES, pH 6.2, 305K
Method in brief: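 15N-labeled Pyk2-FAT (400–500 μM in 20 mM MES, pH 6.2) titrated at 305 K with chicken LD peptides at protein:peptide ratios of 1:0.2 to 1:2. Peptide stocks were in dialysis buffer, pH readjusted to 6.2. 15N-HSQC spectra recorded at 600/800 MHz. Weighted shift Δav = [(ΔH² + (ΔN/5)²)/2]^1/2. For PRE, MTSL-labeled peptides were added at 1:0.2 and Iox/Ired taken after ascorbate reduction.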

Pyk2-FAT [4] = assay: H/D exchange NMR of Pyk2-FAT complexes; design: species or system human; conditions: H/D exchange in D2O, fast 15N-HSQC, up to 10 h
Method in brief: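 15N-labelled Pyk2-FAT complexes (400–500 μM, 20 mM MES pH 6.2) were lyophilized and rehydrated in D2O. FAST 1H-15N HSQC spectra were recorded at intervals up to 10 h at 305 K. HSQC spectra in H2O before and after exchange checked structural integrity.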

Pyk2-FAT [5] = assay: Steady-state 1H-15N heteronuclear NOE; design: species or system human; conditions: 600 MHz, 305 K; relative to free Pyk2-FAT, loop regions
Method in brief: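 Steady-state 1H-15N heteronuclear NOE was measured at 600 MHz, 305 K on 15N-labelled Pyk2-FAT, free and bound to LD-motif peptide. Protein was at 400–500 μM in 20 mM MES pH 6.2. NOE values were taken as peak-intensity ratios of 1H-saturated to unsaturated spectra.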

FAK-FAT = conditions: cited from earlier work
[6] = tested on: FAT-like domain from G-protein-coupled receptor kinase-interacting protein 1 (GIT1); conditions: ref [41]; cited from earlier work
[7] = target: B3; assay: AUC
[8] = target: B3; assay: ITC
[9] = Sedimentation velocity AUC; type: physicochemical; conditions: for percentage protein amount in c(s) peak: 20 °C, 50,000 rpm; for f/f0 (weight-average frictional ratio): best-fit from c(s) distribution, 20 °C
Method in brief: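 Sedimentation velocity at 50,000 rpm and 20°C in 20 mM MES, pH 6.2, with or without 50 mM NaCl. Partial specific volumes calculated from sequence. Rayleigh interference scans taken every 1.0 min over 10 h. Data fitted to a c(s) distribution model. The s-value is the ordinate maximum of each c(s) peak; percentage protein amount is reported per peak.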

[10] = target: B1; assay: ITC
[11] = target: B1; assay: NMR paramagnetic relaxation enhancement
Pyk2-FAT [12] = assay: Reverse NMR titration: unlabeled Pyk2-FAT added to 15N-labeled paxillin ligand; type: binding, human; conditions: 1H-15N HSQC/TROSY, ratios up to 1:2, 20 mM MES, pH 6.2
Method in brief: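 Unlabelled Pyk2-FAT was titrated into a 15N-labelled ligand in 20 mM MES pH 6.2, with 15N-1H HSQC spectra at 600/800 MHz and 305 K. Ligands were an expressed chicken paxillin 139–163 peptide or His-tagged chicken paxillin 133–290. […] Ratios were 1:0.2–1:2.0.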

[13] = target: B1; assay: AUC

In the case of “LD3: paxillin derived peptide LD3 (chicken paxillin; residues 217–237), chemically synthesized (SVESLLDELESSVPSPVPAIT)”, the “binding to Pyk2-FAT (qualitative, ITC)” value (Pyk2-FAT [1]) is reported as “very weak compared to LD2 and LD4 peptides”.

With “LD4: paxillin derived peptide LD4 (chicken paxillin; residues 262–278), chemically synthesized (SATRELDELMASLSDFK)” the “affinity preference for H2/H3 site over H1/H4 site of Pyk2-FAT” value (Pyk2-FAT [1]; from ITC and AUC studies) was 5 fold, the “global free energy difference between first and second sites (ΔGAB and ΔGABB)” value (Pyk2-FAT [2]; 1:2 stoichiometry, two-site hetero-association model) was -0.77 kcal/mol and the “Delta G, single site (1:1)” value (Pyk2-FAT [2]; single site hetero-association model, T = 277.149994K, RT = 0.551kcal/mol) was -7.52 kcal/mol. For the same molecule, the “Delta G, first binding site (1:2)” value (Pyk2-FAT [2]; two site hetero-association model, first site, T = 277.149994K, RT = 0.551kcal/mol) was -7.47 kcal/mol, the “Delta G, second binding site (both occupied)” value (Pyk2-FAT [2]; two site hetero-association model, second site, T = 277.149994K, RT = 0.551kcal/mol) was -6.70 kcal/mol and the Kd (Pyk2-FAT [2]; read-out: KAB (first site), 1:2 stoichiometry) was 1290 ± 90 nM. For the same molecule, the Kd (Pyk2-FAT [2]; read-out: KABB (second site), 1:2 stoichiometry) was 5180 ± 360 nM, the “binding sites / site preference on Pyk2-FAT by NMR” value (Pyk2-FAT [3]) was “H2/H3 is the stronger binding site” and the “amide H/D exchange protection of Pyk2-FAT in complex” value (Pyk2-FAT [4]) was “residues from H2/H3 and H1/H4 were protected even after 10 hrs”. For the same molecule, the “steady-state 1H-15N NOE of Pyk2-FAT amides upon ligand binding” value (Pyk2-FAT [5]) was “significantly increased relative to free Pyk2-FAT”, the “preferred binding site on FAK-FAT” value (FAK-FAT; ref [39] (b5), [39], [40]) was “binds to the H2/H3 site” and the “LD4 binding to the FAK FAT H1/H4 site” value (FAK-FAT; ref [40]) was “defective”. The “binding site on GIT1 FAT-like domain” value [6] was “located exclusively at the H1/H4 surface”.

With B1 the Kd [7] was 400 nM and the Kd [8] was 1800 ± 100 nM.

With B2 the “percentage protein amount in c(s) peak” value [9] was 99% and the “f/f0 (weight-average frictional ratio)” value [9] was 1.34.

For GSNLSELDRLLLELNAVQHNPPSGF (peptide, UniProt P49024 139-163, looked up) [paxillin LD2 peptide (chicken paxillin residues 139-163)], the “dH, first site” value [10] was -2.4 ± 0.1 kcal/mol and the “dH, second site” value [10] was 0.3 ± 0.1 kcal/mol.

GSNLSELDRLLLELNAVC(MTSL)HNPPSGF (peptide, UniProt P49024 139-163, looked up) [spin-labeled LD2 (Q156C) peptide]: binds [11].

In the case of B3, the dH [10] is reported as -5 ± 0.1 kcal/mol and the “stoichiometry N” value [10] is reported as 1.2.

In the case of B4, the “oligomerization state of unbound protein” value [9] is reported as “appears to form some soluble associated species (oligomers) of undetermined stoichiometry’s, but the main species appears to be a monomer”, the “percentage protein amount in c(s) peak” value [9] is reported as 48% and the “f/f0 (weight-average frictional ratio)” value [9] is reported as 1.70. For the same molecule, the “f/f0 (weight-average frictional ratio)” value ([9]; listed as paxillin) was 1.7, the “apparent molecular mass of the 1:1 complex” value ([9]; theoretical 33,706 Da) was 30.20 kDa and the “binding sites / site preference on Pyk2-FAT by NMR” value (Pyk2-FAT [3]) was “binding preference for H2/H3”. The “effect of unlabeled Pyk2-FAT on resonances of 15N-labeled ligand” value (Pyk2-FAT [12]) was “several peaks from the LD2 and LD4 regions disappeared beyond detection” and the “increase of binding affinity for FAK FAT relative to LD2 or LD4 peptides alone” value (FAK-FAT; similar paxillin^133–290 construct, ref [35]) was 10 fold.

For SATRELDELMASLSDFK (peptide, UniProt P49024 262-278, looked up) [paxillin LD4 peptide (chicken paxillin residues 262-278)], the Kd [13] was 1170 nM, the “dH, first site” value [10] was -2.8 ± 0.2 kcal/mol and the “dH, second site” value [10] was 0.9 ± 0.3 kcal/mol.

In the case of B5, the “binding to Pyk2-FAT (qualitative, ITC)” value (Pyk2-FAT [1]) is reported as “two-site sequential binding model”.

In the case of B6, the “binding to Pyk2-FAT (qualitative, ITC)” value (Pyk2-FAT [1]) is reported as “two-site sequential binding model”.
